{"data": "Measurements from different studies", "ST14": "Suppressor of tumorigenicity 14 protein (ST14, Homo sapiens, UniProt Q9Y5Y6)", "CDK2 with cyclin A2": "Cyclin-dependent kinase 2, with cyclin A2 (CDK2, Homo sapiens, UniProt P24941)", "Oprd1": "Delta-type opioid receptor (Oprd1, Rattus norvegicus, UniProt P33533)", "note": "Compare with care: the assays were run in different laboratories."}
{"Structure (SMILES)": "COc1cc(-c2cncc3c2CN(C)Cc2cc(N4CCNCC4)ccc2-3)cc(OC)c1OC", "target": "Cyclin-dependent kinase 2, with cyclin E (CDK2, Homo sapiens, UniProt P24941)", "test": "enzyme activity, inhibitor", "conditions": "1 µM", "endpoint": "remaining activity", "result": "107%"}
{"Structure (SMILES)": "O=C(COP(=O)(O)O)[C@@H](O)[C@H](O)[C@H](O)COP(=O)(O)O", "target": "Glyceraldehyde-3-phosphate dehydrogenase (GAPDH, Homo sapiens, UniProt P04406)", "test": "thermal stability", "conditions": "5 mM, lysate", "endpoint": "ΔTm", "result": "5.9 °C"}
{"Structure (SMILES)": "C=CCCCCCC(C)(NC(=O)[C@H](Cc1cscn1)NC(=O)CCc1ccccc1)C(=O)N[C@@H](CCCNC(=N)N)C(=O)c1nc2ccccc2s1 (stereo partly shown)", "target": "ST14", "test": "enzyme activity, inhibitor", "conditions": "0.1 µM", "endpoint": "remaining activity", "result": "89%"}
{"Structure (SMILES)": "Cc1cc([C@@H](C)Nc2ccccc2C(=O)O)c2nc(N3CCC(F)(F)CC3)c(C#N)c(=O)n2c1", "target": "Tyrosine-protein kinase ZAP-70 (ZAP70, Homo sapiens, UniProt P43403)", "test": "binding, competition with immobilised ligand", "conditions": "1 µM", "endpoint": "remaining binding", "result": "100%"}
{"Structure (SMILES)": "CC(=O)Nc1c(N)nc(SCC(=O)N/N=C/c2ccc([N+](=O)[O-])cc2)[nH]c1=O", "target": "CDK2 with cyclin A2", "test": "enzyme activity, inhibitor", "conditions": "5 nM", "endpoint": "inhibition", "result": "8.37%"}
{"Structure (SMILES)": "CC(=O)c1c(C)c2cnc(Nc3ccc(N4CCNCC4)cn3)nc2n(C2CCCC2)c1=O", "target": "Cyclin-dependent kinase 2 (CDK2, Homo sapiens, UniProt P24941)", "test": "enzyme activity, inhibitor, ADP detection", "conditions": "1 µM", "endpoint": "activity vs control", "result": "79%"}
{"Structure (SMILES)": "N=C(N)NCCC[C@H](NC(=O)[C@H](Cc1cccc2ccccc12)NC(=O)[C@H](Cc1cscn1)NC(=O)CCc1ccccc1)C(=O)c1nc2ccccc2s1", "target": "ST14", "test": "enzyme activity, inhibitor", "conditions": "0.1 µM", "endpoint": "remaining activity", "result": "6%"}
{"Structure (SMILES)": "CC(=O)Nc1c(N)nc(SCC(=O)NN)[nH]c1=O", "target": "CDK2 with cyclin A2", "test": "enzyme activity, inhibitor", "conditions": "0.1 µM", "endpoint": "inhibition", "result": "41.2%"}
{"Structure (SMILES)": "CC(C)(C)C[C@H](NC(=O)[C@H](Cc1cscn1)NC(=O)CCc1ccccc1)C(=O)N[C@@H](CCCNC(=N)N)C(=O)c1nc2ccccc2s1", "target": "ST14", "test": "enzyme activity, inhibitor", "conditions": "0.1 µM", "endpoint": "remaining activity", "result": "34%"}
{"Structure (SMILES)": "CC(C)Oc1ccc(S(=O)(=O)c2ccc(Oc3cc(OCC(N)=O)c(C(=O)C(Cl)Cl)cc3[N+](=O)[O-])cc2)cc1", "target": "[Pyruvate dehydrogenase (acetyl-transferring)] kinase isozyme 4, mitochondrial (PDK4, Homo sapiens, UniProt Q16654)", "test": "enzyme activity, inhibitor, ATP luminescence", "conditions": "10 µM", "endpoint": "inhibition", "result": "31.5%"}
{"Structure (SMILES)": "CC(C)C(C)(NC(=O)[C@H](Cc1cscn1)NC(=O)CCc1ccccc1)C(=O)N[C@@H](CCCNC(=N)N)C(=O)c1nc2ccccc2s1 (stereo partly shown)", "target": "ST14", "test": "enzyme activity, inhibitor", "conditions": "0.1 µM", "endpoint": "remaining activity", "result": "83%"}
{"Structure (SMILES)": "C=CC(=O)N1CCC(COCC(=O)N2CCN(c3nc(-c4cnc(N)nc4C(F)F)nc(N4CCOC[C@@H]4C)n3)CC2)CC1", "target": "Mitogen-activated protein kinase 6 (MAPK6, Homo sapiens, UniProt Q16659)", "test": "binding, competition with immobilised ligand", "conditions": "1 µM", "endpoint": "remaining binding", "result": "100%"}
{"Structure (SMILES)": "C[C@H]1c2nc3ccccc3c(-c3ccccc3)c2[C@H]2C[C@@H]1N(Cc1ccccc1)C[C@]2(C)O", "target": "Oprd1", "test": "ligand displacement, radioligand", "conditions": "1 µM", "endpoint": "inhibition", "result": "0%"}
{"Structure (SMILES)": "Cc1cc(NC(=O)c2cccc(NC(=O)/C=C/CN(C)C)c2)ccc1Nc1nccc(-c2cccnc2)n1", "target": "Mitogen-activated protein kinase 10 (MAPK10, Homo sapiens, UniProt P53779)", "test": "binding, competition with immobilised ligand", "conditions": "1 µM", "endpoint": "remaining binding", "result": "0%"}
{"Structure (SMILES)": "CNC(=O)c1cc(Oc2ccc(NC(=O)Nc3ccc(Cl)c(C(F)(F)F)c3)cc2)ccn1", "target": "CDK2 with cyclin A2", "test": "enzyme activity, inhibitor", "conditions": "10 nM", "endpoint": "inhibition", "result": "36.7%"}
{"Structure (SMILES)": "CC1([C@H](NC(=O)[C@H](Cc2cscn2)NC(=O)CCc2ccccc2)C(=O)N[C@@H](CCCNC(=N)N)C(=O)c2nc3ccccc3s2)CC1", "target": "ST14", "test": "enzyme activity, inhibitor", "conditions": "0.1 µM", "endpoint": "remaining activity", "result": "69%"}
{"Structure (SMILES)": "CNc1ncc2c(/C=C/C(=O)N3CCC(OC)CC3)nn(Cc3cccc(C(F)(F)F)c3)c2n1", "target": "CDK2 with cyclin A2", "test": "enzyme activity, inhibitor, radiometric", "conditions": "1 µM", "endpoint": "remaining activity", "result": "100%"}
{"Structure (SMILES)": "N=C(N)NCCC[C@H](NC(=O)[C@H](Cc1ccc(C(=O)c2ccccc2)cc1)NC(=O)[C@H](Cc1cscn1)NC(=O)CCc1ccccc1)C(=O)c1nc2ccccc2s1", "target": "ST14", "test": "enzyme activity, inhibitor", "conditions": "0.1 µM", "endpoint": "remaining activity", "result": "89%"}
{"Structure (SMILES)": "C[C@H]1C(=O)/C(=C/c2ccccc2)[C@H]2C[C@@H]1N(Cc1ccccc1)C[C@@]2(C)O", "target": "Oprd1", "test": "ligand displacement, radioligand", "conditions": "1 µM", "endpoint": "inhibition", "result": "16%"}
